KCC2 mod – KCC2 cotransporter modulators, thallium flux, primary screen, cell-based, HEK293 KCC2, FluoZin-2 fluorescence, MLSMR. Solute carrier family 12 member 5 (Homo sapiens), Q9H2X9. KCC2 cells, thallium flux FluoZin-2 fluorescence. B-score of Tl+ flux slope (higher = more flux/activation; lower = inhibition) at 10 µM. hit rate 2.2% among 190,000. AID 1456, 2008;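 active = thallium flux slope and its plate-corrected score both differing from the plate sample mean at a set confidence after two filtering rounds, in either direction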;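 also: slope of fluorescence scaled to starting intensity during 10 to 20 s after thallium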
Target sequence (Q9H2X9 whole entry, looked up): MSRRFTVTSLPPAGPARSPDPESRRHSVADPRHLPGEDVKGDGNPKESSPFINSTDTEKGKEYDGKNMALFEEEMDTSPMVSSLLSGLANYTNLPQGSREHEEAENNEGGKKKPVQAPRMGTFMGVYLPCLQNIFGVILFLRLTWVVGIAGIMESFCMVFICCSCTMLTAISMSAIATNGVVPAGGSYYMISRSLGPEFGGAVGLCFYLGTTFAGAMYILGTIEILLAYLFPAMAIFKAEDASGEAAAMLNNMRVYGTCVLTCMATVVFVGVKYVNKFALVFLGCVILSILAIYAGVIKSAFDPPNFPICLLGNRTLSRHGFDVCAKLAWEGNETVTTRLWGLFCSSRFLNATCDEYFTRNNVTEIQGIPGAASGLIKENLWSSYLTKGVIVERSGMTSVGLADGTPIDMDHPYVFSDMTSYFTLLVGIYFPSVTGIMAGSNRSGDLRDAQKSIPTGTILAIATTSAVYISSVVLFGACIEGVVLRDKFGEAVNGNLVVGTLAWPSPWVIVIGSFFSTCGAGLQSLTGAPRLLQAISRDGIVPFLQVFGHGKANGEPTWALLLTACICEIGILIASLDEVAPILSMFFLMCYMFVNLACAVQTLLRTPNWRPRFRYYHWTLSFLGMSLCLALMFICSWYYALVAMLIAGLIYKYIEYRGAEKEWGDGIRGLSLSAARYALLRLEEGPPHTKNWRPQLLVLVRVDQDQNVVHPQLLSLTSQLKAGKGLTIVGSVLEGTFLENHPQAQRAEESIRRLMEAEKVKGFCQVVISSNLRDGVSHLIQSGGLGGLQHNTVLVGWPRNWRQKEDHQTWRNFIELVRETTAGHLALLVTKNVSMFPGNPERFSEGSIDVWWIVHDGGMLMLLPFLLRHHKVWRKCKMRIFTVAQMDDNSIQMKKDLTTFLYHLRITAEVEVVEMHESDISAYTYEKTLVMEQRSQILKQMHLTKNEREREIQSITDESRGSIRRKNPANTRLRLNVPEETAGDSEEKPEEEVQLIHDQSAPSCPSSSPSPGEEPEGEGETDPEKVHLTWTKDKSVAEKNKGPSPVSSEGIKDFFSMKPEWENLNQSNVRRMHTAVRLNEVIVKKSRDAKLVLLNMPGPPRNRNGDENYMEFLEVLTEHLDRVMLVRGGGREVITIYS
b-catenin transl – modulators of beta-catenin nuclear translocation, primary screen, imaging, HeLa cells, immunofluorescence, high-content. hit rate 0.3% among 190,000. nuclear translocation activity, % at 5 µM;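 active = nuclear translocation activity above 50% at 5 µM, with a well cell count of 50 or more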;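 also: per-cell ratio of nuclear to cytoplasmic median beta-catenin stain intensity; plate controls were DMSO negative control for no effect and GSK-3 inhibitor IX positive control for full effect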
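System: HeLa cells, endogenous beta-catenin; compound dosing: 5 µM primary single dose, 0.1% DMSO, 0.02–20 µM confirmation series; incubation: 24 h compound exposure at 37°C, 5% CO2; signal: beta-catenin immunofluorescence imaging with DAPI; evaluation: % activation, nuclear-to-cytoplasmic median beta-catenin signal ratio per cell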
Redox H2O2 prof – compounds producing H2O2 with reducing agent – biochemical, NIH compound library profiling, artefact control for MLSCN library redox annotation, primary screen | DTT-dependent redox cycling H2O2, phenol red/HRP absorbance; 100% = 100 µM peroxide control, 0% = buffer | activation, % at 10 µM | hit rate 0.03% among 200,000;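 active = activation of at least 50% relative to the plate's high and low controls in the primary single-dose screen; inactive = activation below 50%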;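 also: compound incubated with DTT at 0.8 mM final as the reducing agent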
MT stabilize HCS – microtubule stabilizers in HeLa cells, primary screen, imaging, high-content imaging; HeLa tubulin immunostaining HCS, 24 h; share of cells brighter than vehicle mean+2SD; % tubulin-high responders, % at 10 µM; hit rate 0.83% among 200,000; AID 2205, 2009;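 active = plate Z-score above 3 for both tubulin-high and condensed-nucleus cell shares, with cell loss under 80%, at 10 µM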;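 also: anti alpha tubulin signal scored within the nucleus-defined area of each cell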
ROMK mod – ROMK potassium channel modulators, primary screen, cell-based, thallium flux, MLSMR library; hit rate 2% among 130,000; AID 1918, 2009; ATP-sensitive inward rectifier potassium channel 1 (Homo sapiens), P48048; Tet-inducible ROMK, thallium flux fluorescence; actives lie on both sides; B-score at 10 µM;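 active = signal ratio slope over the read window, or its plate-corrected B-score, at least 3 SD from the plate mean, either direction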;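 also: B-score of the F/F0 ratio slope over 7 to 12 s after thallium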
Numbers without * were called inactive; . = no result given. An excerpt weighted towards active compounds, which were near 3.7% of everything screened.

SMILES | KCC2 mod | b-catenin transl | Redox H2O2 prof | MT stabilize HCS | ROMK mod
O=C(NC1CCN(C(=S)NCCc2ccccc2)CC1)C1CCCCC1 | 0.0138 | 0.6 | -0.1 | 2.1 | -2.08
Cc1ccccc1OCC(=O)Nc1ccc2c(c1)n(C)c(=O)n2C | -0.00848 | 1.3 | -1.2 | 2.0 | -0.374
CCCCN(CCCC)C(=S)NC(=O)C(C)(C)C | 38.3* | 0.2 | -0.1 | 5.0 | .
Cc1nc2c3cc(F)ccc3n(CCN3CCCCC3)c2s1 | 0.473 | 49.1 | 1.8 | 14.5* | -1.4
COc1ccc(C(=O)Cn2nc(CNc3ccc(Br)cc3)[n+]3c2CCCCC3)cc1 | 0.139 | 0.2 | -1.5 | 5.5 | -2.52
CCOc1ccc2nc(/N=C/c3c(C)[nH]n(-c4ccc(C)cc4)c3=O)sc2c1 | 69* | -0.6 | 0.0 | 4.4 | 0.262
O=C(CCc1ccccc1)Nc1ccc(Cl)cn1 | -0.902 | 140.3* | -2.7 | 36.2* | .
Cn1c(-c2ccc(F)cc2)cnc1NCc1cccc(F)c1 | 0.319 | 38.1 | 2.0 | 14.5* | .
N=C1/C(=C/c2cccn2CCOc2ccccc2)C(=O)N=C2SC=C(c3ccccc3)N12 | 0.0352 | 35.7 | 0.8 | 30.4* | -0.43
O=C(CCSc1ccccc1)N1CCCC1 | 0.39 | 4.0 | -0.3 | 0.9 | 0.317
O=C(CN1CCN(Cc2ccccc2Cl)C1=O)NCc1ccccn1 | -0.0367 | 0.7 | . | . | -0.517
Cc1ccc(/C=C2\CCC3=C2OC(N)=C(C#N)C3c2ccc(C)cc2)cc1 (configuration not stated) | 0.0977 | -1.3 | -3.4 | 12.2 | -4.94*
CCCCC(=O)Nc1nc(C)c(-c2csc(Nc3cc(OC)ccc3OC)n2)s1 | -0.209 | 39.1 | -3.4 | 52.3* | .
Fc1ccc(-c2n[nH]c(=S)n2CC2CCCO2)cc1 (configuration not stated) | 0.449 | 0.6 | 1.1 | 2.5 | 2.45*
Cc1[nH]c2ccccc2c1/C=N/Nc1cccc(C(=O)O)c1 | -0.161 | 2.1 | . | . | -1
O=C(O)C(Cc1ccccc1)N1C(=O)/C(=C/c2cccc3ccccc23)SC1=S (configuration not stated) | -7.24* | -0.4 | 0.8 | 2.3 | .
CC1Cc2ccccc2N1C(=S)NC(=O)C1(C)CC1(Cl)Cl (configuration not stated) | 93.1* | 7.0 | -0.2 | 5.2 | 13.4*
O=C(c1c(Cl)nc2sccn12)N1CCN(c2cccc(Cl)c2)CC1 | . | 112.0* | -2.0 | 19.0* | 1
Cc1ccc(C(C)C)c(OCCNC(=S)Nc2cccc3ccccc23)c1 | . | 0.5 | -0.6 | 1.9 | .
C/C(=N\NC(=O)CC1N=C(Cc2ccccc2)NNC1=O)c1ccc(Cl)cc1Cl (configuration not stated) | 0.285 | 1.3 | 1.3 | 22.0* | .
Cc1nc2c3ccccc3n(Cc3ccccc3F)c2s1 | -0.281 | -1.7 | 0.7 | 2.9 | -1.62
N#Cc1c(-c2cccs2)nc(SCc2ccc(Cl)cc2)[nH]c1=O | -3.47* | 1.0 | -0.7 | 2.1 | 3.55*
COC(=O)c1c(NC(=O)c2ccccc2)sc(C(=O)c2ccccc2)c1C | 8.42* | 0.1 | 0.3 | 3.7 | .
S=C(N/N=C/c1ccc(Cl)cc1)N1CCOCC1 | 40.6* | 0.3 | -0.5 | 7.3 | 1.82
COc1ccc(CN2CCN(CCc3ccccc3)C(CCO)C2)c(O)c1 (configuration not stated) | 0.555 | -0.9 | -1.8 | 4.0 | -0.186
SMILES | KCC2 mod | b-catenin transl | Redox H2O2 prof | MT stabilize HCS | ROMK mod
Cc1c(C(=O)C(=O)N2c3ccc(F)cc3CCC2C)c2ccccc2n1C (configuration not stated) | -0.0737 | 67.9* | 0.5 | 5.6 | .
COc1ccc(NC(=S)NNC(=O)c2ccccc2OC(F)F)cc1 | 0.0405 | 15.5 | 0.1 | 36.0* | 0.83
CSCCC(NC(N)=O)C(=O)Nc1ccc(F)c(Cl)c1 (configuration not stated) | -0.0596 | 1.0 | . | . | .
Cc1nn(-c2ccccc2)c(C)c1/C=N/NC(=O)c1cc(-c2cccc3ccccc23)n[nH]1 | -0.519 | -0.3 | 0.1 | 21.1 | .
CCN(c1ccccc1)S(=O)(=O)c1ccc(NC(=S)NC(=O)c2ccc(Br)o2)cc1 | 20.2* | -0.8 | 2.7 | 1.7 | .
O=C(NC(=S)Nc1ccc(S(=O)(=O)N2CCCCC2)cc1)c1ccccc1 | 0.662 | -7.0 | -0.2 | 2.3 | 2.83*
CCc1ccc(-c2nc(CN3CCC(C(=O)N4CCN(c5ccccc5)CC4)CC3)c(C)o2)cc1 | 2.02* | -3.8 | 0.3 | 5.3 | .
COc1cc(/C=C/C(=O)N2CCCc3ccccc32)cc(OC)c1OC | -0.912 | . | -0.7 | 2.6 | .
Cc1ccc(S(=O)(=O)N(C)C)cc1NC(=O)C1CCCCC1 | . | 0.0 | . | . | .
CC(=O)Cc1nsc(NC(=O)c2ccc(-c3ccccc3Cl)o2)n1 | -0.991 | 1.5 | 1.3 | 24.4* | -0.528
O=C(COc1ccc(Br)cc1CNC1CCCC1)Nc1ccccc1 | -1.12 | -3.2 | -0.1 | 1.1 | -0.0159
CC1=Nc2ccccc2/C1=C/c1sc(=S)n(-c2cccc(C(=O)O)c2)c1O | -3.91* | -5.5 | -2.0 | 5.0 | -4.57*
O=[N+]([O-])c1ccc(Cl)cc1Sc1cccc2cccnc12 | -0.898 | -6.5 | -0.3 | 4.4 | -0.0149
COc1cc(C(=O)NC(CCSC)C(=O)OCC(=O)C(C)(C)C)cc(OC)c1OC (configuration not stated) | -0.017 | -1.3 | -0.5 | 2.7 | -0.115
CC(C)c1ccc(NNC(=O)C2CCC2)cc1 | -0.207 | -0.5 | . | . | .
Cc1cccc2[nH]c3c(N4CCC5(CC4)OCCO5)ncnc3c12 | -2.04 | 56.6* | -3.4 | 38.7* | .
Cc1oc(C(C)(C)C)cc1C(=O)N1CCN(C(c2ccccc2)c2ccccc2)CC1 | -0.84 | -1.8 | . | . | .
O=C(COc1ccccc1)N1CCN(S(=O)(=O)c2cccc([N+](=O)[O-])c2)CC1 | 0.219 | -0.4 | -1.9 | 4.5 | 0.533
O=C(/C=C/c1ccco1)N1CCc2ccccc21 | -2.94 | -2.9 | 0.0 | 1.6 | -0.722
CC(=O)N1c2ccccc2N(Cc2ccc(C)cc2C)C(=O)C1(C)C | -0.0465 | . | -2.2 | 18.9* | .
COc1ccc(C2C(C(=O)Nc3cc(OC)c(OC)c(OC)c3)c3ccccc3C(=O)N2C)cc1 (configuration not stated) | . | 72.8* | -0.2 | 20.8 | 1.88
Fc1cccc(F)c1-n1c(CN2CCCCC2)csc1=S | -1.67 | -2.2 | -2.8 | 16.0* | 0.175
O=C(CCSc1nc2ccccc2s1)N/N=C/c1c(O)ccc2ccccc12 | 0.22 | 1.7 | 0.1 | 20.6* | .
Cc1onc(-c2ccccc2Cl)c1C(=O)N1CCN(c2ccccc2)CC1 | . | 0.4 | 0.1 | 2.3 | 0.494
N=C1/C(=C/c2ccc(-c3cccc(C(=O)O)c3)o2)C(=O)N=C2SC=C(c3ccccc3)N12 | -4.53 | -0.1 | -1.3 | 2.7 | 2.26*
COc1ccc(CN2C3CCCC2CC(NC(=O)Nc2ccccc2)C3)cc1 (configuration not stated) | 0.628 | -2.6 | 0.3 | 3.3 | .

Screening results (PubChem BioAssay)
